SENP1 FRET inh: blocks the human SENP1 SUMO protease catalytic domain. AID 624204. recombinant SENP1 catalytic domain, CyPet-SUMO1-YPet FRET cleavage. inhibition, % at 10 µM. 360,000 compounds, 0.21% hits;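 active = inhibition at least 30% at 10 µM, raw YFP signal under a set limit, fluorescence ratio 0.5 to 1.5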
Target sequence (Q9P0U3 419-644 limits assumed): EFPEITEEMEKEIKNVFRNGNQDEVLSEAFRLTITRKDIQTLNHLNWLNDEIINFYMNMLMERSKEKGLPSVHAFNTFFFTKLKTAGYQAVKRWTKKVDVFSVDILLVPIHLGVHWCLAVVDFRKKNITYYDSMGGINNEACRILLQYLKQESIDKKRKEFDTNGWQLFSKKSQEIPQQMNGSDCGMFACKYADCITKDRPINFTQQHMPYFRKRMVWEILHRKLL
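Assay system – human recombinant His6-tagged SENP1 catalytic domain enzyme · Input – SENP1 enzyme, 20 pM final · Buffer or medium – Tris pH 8 buffer plus EDTA, NaCl, BME, BSA, NP40, catalase · Schedule – 50 min reaction at room temperature · Technique – FRET read of cyan and yellow fluorescence · Control set – no-enzyme wells low, DMSO-plus-enzyme wells high control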
PfM18AAP inh: PfM18AAP enzyme inhibition; recombinant PfM18AAP, H-Glu-NHMec fluorogenic cleavage; inhibition, % at 7.35 µM; 290,000 compounds, 1.2% hits;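 active = inhibition above the campaign mean inhibition over all tested compounds plus 3 SD, cut at about 28% in these data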
GAA850 FXN act: frataxin GAA850 promoter activation; HEK293 lucGAA850 FXN promoter luciferase reporter, 24 h; percent of 10 µM SAHA response; activation, % at 6 µM; 360,000 compounds, 0.56% hits;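 active = activation above the average of all compounds screened plus 3 SD, cutoff fixed separately per campaign, cut at about 7.5% in these data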
CTSL1 counter: cathepsin L1 inhibition, PFM18AAP counter-screen. recombinant F. hepatica cathepsin L1, Z-Leu-Arg-MCA fluorescence. inhibition, % at 5.96 µM. 300,000 compounds, 0.49% hits. AID 1906;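 active = inhibition above the mean of all tested compounds plus 3 SD, set per screening campaign, cut at about 17% in these data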
HDAC3 inh: blocks human histone deacetylase 3 | recombinant HDAC3, fluorogenic peptide/trypsin coupled, fluorescence | O15379 | 320,000 compounds, 0.15% hits | inhibition, % at 8.3 µM; in the data active = inhibition above about 26%, passing the limit was not always enough
Target sequence (O15379 whole entry, looked up): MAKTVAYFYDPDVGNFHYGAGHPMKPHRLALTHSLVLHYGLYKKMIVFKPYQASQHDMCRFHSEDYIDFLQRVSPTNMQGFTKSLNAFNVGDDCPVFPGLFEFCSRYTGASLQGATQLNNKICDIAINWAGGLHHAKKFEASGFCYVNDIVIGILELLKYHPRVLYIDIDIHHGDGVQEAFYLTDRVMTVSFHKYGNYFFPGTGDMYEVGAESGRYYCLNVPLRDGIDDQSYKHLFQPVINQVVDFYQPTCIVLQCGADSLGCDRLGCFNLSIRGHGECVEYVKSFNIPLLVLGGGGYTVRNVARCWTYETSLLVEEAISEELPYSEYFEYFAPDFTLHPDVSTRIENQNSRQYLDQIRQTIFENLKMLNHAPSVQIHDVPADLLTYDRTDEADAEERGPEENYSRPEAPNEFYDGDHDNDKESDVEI
AHR activator: human AHR activation; AHR-responsive luciferase reporter cells, luminescence; 320,000 compounds, 2.5% hits; activation, % at 5 µM; in the data active = activation above about 47%
Numbers stand for hits; – = inactive; · = no result shown. The list is not random: actives were taken first. Their share in the collection is about 4.2%.

SMILES | SENP1 FRET inh | PfM18AAP inh | GAA850 FXN act | CTSL1 counter | HDAC3 inh | AHR activator
COc1cccc(-c2noc(-c3cccs3)n2)c1 | – | – | – | – | – | 47.8
Cc1ccc(S(=O)(=O)N2CCOCC2)cc1C(=O)NCCCN1CCCC1=O | – | · | – | · | · | ·
CSCCC(NC(=O)C1CCC(C)CC1)C(=O)NCCN1CCOCC1 (centres undefined) | – | – | – | 38 | – | –
COc1cc(N=Nc2cccc(S(N)(=O)=O)c2)c2ccccc2c1N | 48.0 | – | – | – | – | 56.8
CCCc1cc(C(=O)Nc2ccc(C(C)=O)cc2)no1 | – | – | – | 17 | · | –
COc1ccc(/C=N/n2c(COc3ccccc3)n[nH]c2=S)cc1OC | – | 30 | – | – | – | –
CCc1nc(NCc2cccnc2)c2oc3ccccc3c2n1 | – | – | – | – | – | 64
CN1CCN(c2ccc(CNC(=O)C3(C)Cc4c(-c5ccc(C(N)=O)cc5)ccnc4O3)cc2)CC1 (centres undefined) | – | · | – | · | · | ·
C#CCn1cc(/C=N/Nc2nc3ccccc3[nH]2)c2ccccc21 | – | – | – | – | – | 127
CC(C)(C)c1ccc(C(=O)N/C(=C\c2cccc([N+](=O)[O-])c2)C(=O)Nc2cccc(C(=O)O)c2)cc1 | – | – | – | – | – | 67
Cc1ccc(F)c(Cn2cnc3c(cnn3C(C)(C)C)c2=O)c1Cl | – | · | – | · | – | –
O=C(c1cc(-c2cccc(Cl)c2)nc2ccccc12)N1CCCC1 | – | – | – | – | – | –
CC(=O)N1N=C(c2cccs2)CC1c1cccs1 (centres undefined) | – | – | – | – | – | –
O=c1c2cc(Br)ccc2nc(-c2ccc(Cl)cc2)n1O | – | – | – | – | – | 50.2
O=C(NCc1cccc(F)c1)c1[nH]c(C(F)(F)F)nc1-c1ccccc1 | – | · | · | · | · | ·
C[C@@H]1CN(S(=O)(=O)C(C)(C)C)[C@H](CCO)/C1=C\c1ccccc1 | – | · | – | · | · | ·
Cc1ccc(SSc2cc(C)ccc2N)c(N)c1 | – | · | – | – | – | 58.1
CCn1c2ccccc2c2cc(NC(C)=O)ccc21 | – | – | – | – | – | 50
COC(=O)c1ccccc1NC(=O)C/C(C)=N/NC(=O)Cc1ccc(Cl)cc1 | – | – | – | – | – | –
Cc1cccc(N2CCc3c2nc2ccc(Br)cc2c3N)c1 | – | – | – | – | – | 108.0
O=C(NC1CCCN(Cc2ccc(Cl)cc2)C1)c1c(F)ccc(F)c1F (centres undefined) | – | – | – | 64 | – | –
O=C(Nc1nc2ccccc2n1CCN1CCCC1)c1ccc(Cl)cc1 | – | – | – | – | – | 53.5
Cc1oc(-c2ccccc2F)nc1CS(=O)CC(=O)NCc1ccc2c(c1)OCO2 (centres undefined) | – | – | – | – | – | 50.0
Cc1ccc2c(c1)-c1c(ssc1=S)C(C)(C)N2C(=O)CSC1=NCCS1 | – | – | – | – | – | –
CCOC(=O)c1c(C)[nH]c(C)c1C(=O)Cn1nnc(-c2ccccc2C)n1 | – | – | – | – | – | 49.4
SMILES | SENP1 FRET inh | PfM18AAP inh | GAA850 FXN act | CTSL1 counter | HDAC3 inh | AHR activator
C=CC1CN2CCC1CC2C(O)c1ccnc2ccc(OC)cc12 (centres undefined) | – | · | – | · | · | ·
Cc1ccccc1/C=C\c1nc2ccccc2c(=O)[nH]1 | – | – | – | – | – | –
CC(C)OC(=O)c1ccc(OC(=O)c2cccnc2)cc1 | – | – | – | – | 46.7 | –
CN(C)c1cccc(C(=O)Nc2nnc(Cc3ccccc3)s2)c1 | – | – | – | – | – | 54.4
CCC1CCC(C(=O)NC(CCSC)C(=O)NCCN(CC(C)C)CC(C)C)CC1 (centres undefined) | – | – | – | 31 | – | –
Cc1ccccc1Cn1ccc(-c2ccc3c(c2)OCO3)n1 | – | – | – | – | – | –
C[C@@H]1CCCCO[C@H](CN(C)Cc2ccc(C(=O)O)cc2)[C@@H](C)CN([C@H](C)CO)C(=O)c2cc(NC(=O)CCC(F)(F)F)ccc2O1 | – | · | – | · | · | ·
CCN(c1ccccc1)S(=O)(=O)c1cccc(C(=O)Nc2cccc(C)n2)c1 | – | · | – | · | · | ·
CCC1NC(=O)c2cccnc2-n2c1nc1cc(OC)c(OC)cc1c2=O (centres undefined) | – | · | – | · | · | ·
COc1ccccc1-c1ccc([C@@H]2C[C@H]3[C@H](CON3C)CN2C(=O)c2ccco2)cc1 | – | · | – | · | · | ·
O=C(N/N=C/c1ccc(OCc2ccccc2)cc1)c1ccco1 | – | – | – | 22 | – | –
COc1ccc(C(C(=O)NC(C)(C)C)n2c(-c3ccc(-c4ccccc4)cc3)nc3ccccc32)cc1 (centres undefined) | – | · | · | · | · | ·
COc1cc(/C=C2\SC(c3ccc(C)cc3)=NC2=O)cc(OC)c1O | – | – | – | – | – | –
CCCCNC(=O)OCCNC(=O)Oc1cccc(C)c1 | – | – | – | 45 | – | –
COc1ccc(/C=N/NC(=O)c2ccc(COc3ccccc3Cl)o2)c(OC)c1C | – | – | – | – | – | –
Cc1nnc(SCC(=O)Nc2nc(-c3ccc(F)cc3)cs2)[nH]c1=O | – | – | – | – | – | –
COc1cccc(NC(=S)NCc2ccncc2)c1 | – | – | – | – | – | –
Cc1cc(N(C)/N=C/c2ccccc2)nc(-c2ccccc2O)n1 | – | – | – | – | – | –
CC(C)CC(NC(=O)C(NC(=O)OC(C)(C)C)C(C)C)C(=O)N1CCCC1C(N)=O (centres undefined) | – | – | – | 18 | – | –
COc1cc(C(=O)NCC(=O)Nc2ccc(F)c(F)c2)ccc1OCC(=O)N1CCOCC1 | – | · | – | 20 | – | –
CC1(C(=O)NS(=O)(=O)Cc2cccc(Cl)c2)CCN1C(=O)C/C=C/c1ccccc1 (centres undefined) | – | · | – | · | · | ·
Cc1ccc2nc(NC(=O)c3ccc(-c4nc5ccccc5s4)s3)sc2c1 | – | – | – | – | – | –
O=C(NCc1cccnc1)c1cc(C2CCCN(C(=O)c3cccc(O)c3)C2)on1 (centres undefined) | – | · | – | · | · | ·
CC(NC(=O)/C(C#N)=C/c1ccco1)c1ccccc1 (centres undefined) | – | – | – | 36 | – | –
C=CCSc1nnc2c(n1)[nH]c1c(C)cccc12 | – | – | – | – | – | 64.5
SMILES | SENP1 FRET inh | PfM18AAP inh | GAA850 FXN act | CTSL1 counter | HDAC3 inh | AHR activator
O=C(c1ccc(Br)cc1)N1CCN(Cc2ccccc2)CC1 | – | – | – | – | – | –
CSCCC(NC(=O)c1ccc(Cl)cc1)C(=O)OCC(=O)Nc1cc(Cl)ccc1C#N (centres undefined) | – | – | – | – | – | 56.1
COc1nc(-c2ccccc2)ccc1-c1noc(-c2cccs2)n1 | – | – | – | – | – | 52.1
COc1ccc(N(CC(=O)Nc2ccc(C(C)C)cc2)S(=O)(=O)c2c(C)noc2C)cc1 | – | – | – | – | – | –
COc1ccc(-c2nnc(-c3ccc(N(C)C)cc3)o2)cc1 | – | – | – | – | – | –
O=C(CSc1nnc(NC(=O)c2ccc(F)cc2F)s1)NC1CCCC1 | – | – | – | – | – | –
C[C@@]12CCC=C[C@H]1[C@H](c1ccc(F)c(/C=C/c3ccccc3)c1)N(Cc1ccccc1)C2=O | – | · | – | – | 31 | –
COc1ccc(Cl)cc1NC(=O)CN(C)C(=O)CCSc1ccc(C)cc1 | – | · | – | · | – | –
CCCc1nc2c3ccccc3ccn2c1Cc1ccc(OC)cc1C | – | · | · | · | · | ·
NNC(=O)c1ccc(COc2ccc3c(c2)CCC3)o1 | – | – | – | – | – | 59.1
